From ChEMBL document CHEMBL1154183, “Structure-based optimization of potent and selective inhibitors of the tyrosine kinase erythropoietin producing human hepatocellular carcinoma receptor B4 (EphB4)” (J Med Chem, 2009)

Target: T1, Ephrin type-B receptor 4 (Homo sapiens, UniProt P54760)
T1 sequence (P54760 whole entry): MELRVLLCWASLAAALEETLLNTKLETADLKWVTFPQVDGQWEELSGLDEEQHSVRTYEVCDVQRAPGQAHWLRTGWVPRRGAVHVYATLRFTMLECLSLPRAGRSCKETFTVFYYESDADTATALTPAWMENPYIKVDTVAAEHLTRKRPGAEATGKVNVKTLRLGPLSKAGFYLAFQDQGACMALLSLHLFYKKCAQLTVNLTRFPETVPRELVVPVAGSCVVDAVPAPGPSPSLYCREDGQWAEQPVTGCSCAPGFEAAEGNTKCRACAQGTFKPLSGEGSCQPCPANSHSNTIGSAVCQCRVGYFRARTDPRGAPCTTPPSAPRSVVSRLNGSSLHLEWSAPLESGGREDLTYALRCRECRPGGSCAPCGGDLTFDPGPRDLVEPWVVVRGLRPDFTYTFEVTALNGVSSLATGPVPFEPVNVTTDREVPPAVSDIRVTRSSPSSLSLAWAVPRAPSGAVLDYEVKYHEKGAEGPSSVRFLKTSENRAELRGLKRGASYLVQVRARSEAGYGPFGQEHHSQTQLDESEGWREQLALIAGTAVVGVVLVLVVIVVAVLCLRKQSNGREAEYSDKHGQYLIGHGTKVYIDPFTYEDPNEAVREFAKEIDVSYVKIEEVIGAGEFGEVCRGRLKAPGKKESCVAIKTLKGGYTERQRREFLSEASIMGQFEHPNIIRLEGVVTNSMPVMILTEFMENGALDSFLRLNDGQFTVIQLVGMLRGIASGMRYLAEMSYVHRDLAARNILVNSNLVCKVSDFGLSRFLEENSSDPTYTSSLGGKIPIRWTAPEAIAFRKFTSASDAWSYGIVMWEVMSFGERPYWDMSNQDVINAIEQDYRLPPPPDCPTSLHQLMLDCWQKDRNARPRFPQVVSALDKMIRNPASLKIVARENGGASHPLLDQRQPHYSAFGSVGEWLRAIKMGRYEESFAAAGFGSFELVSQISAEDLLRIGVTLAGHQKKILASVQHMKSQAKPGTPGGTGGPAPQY
Experiment: Inhibition of EphB4 assessed as blockade of synthetic substrate phosphorylation by FRET assay

Structure (SMILES) | IC50 [µM]
COc1ccccc1-n1c(-c2ccc(F)cc2)cn2c3c(=O)[nH]c(=O)[nH]c3nc12 | 5.4
CCCCn1c(-c2ccccc2OC)cn2c3c(=O)[nH]c(=O)n(C)c3nc12 | > 10
COc1ccccc1-n1c(-c2ccc3c(c2)OCO3)cn2c3c(=O)[nH]c(=O)n(C)c3nc12 | > 20
COc1ccccc1-n1c(-c2ccc([N+](=O)[O-])cc2)cn2c3c(=O)[nH]c(=O)n(C)c3nc12 | > 20
COc1ccccc1-n1c(-c2ccccc2)cn2c3c(=O)[nH]c(=O)n(Cc4ccccc4)c3nc12 | > 10
CCCCn1c(-c2ccc(OC)cc2)cn2c3c(=O)[nH]c(=O)n(C)c3nc12 | > 10
COc1ccccc1-n1c(-c2ccc(C(=O)O)cc2)cn2c3c(=O)[nH]c(=O)n(C)c3nc12 | > 20
COc1ccccc1-n1c(-c2cccc(O)c2)cn2c3c(=O)[nH]c(=O)n(C)c3nc12 | 0.368
COc1ccccc1-n1c(-c2ccc(O)cc2C)cn2c3c(=O)[nH]c(=O)n(C)c3nc12 | 0.236
CCCCn1c(-c2ccc(O)cc2)cn2c3c(=O)[nH]c(=O)n(C)c3nc12 | 0.558
COc1ccccc1-n1c(-c2cccc(C)c2)cn2c3c(=O)[nH]c(=O)n(C)c3nc12 | > 10
CCCCn1c(-c2cccc(O)c2)cn2c3c(=O)[nH]c(=O)n(C)c3nc12 | 0.691
COc1ccccc1-n1c(-c2ccc(F)cc2)cn2c3c(=O)[nH]c(=O)n(Cc4ccccc4)c3nc12 | > 10
COc1ccccc1-n1c(-c2cccc(O)c2C)cn2c3c(=O)[nH]c(=O)n(C)c3nc12 | 1.2
CCCCn1c(-c2ccccc2O)cn2c3c(=O)[nH]c(=O)n(C)c3nc12 | 1.6
COc1ccccc1-n1c(-c2ccc(C#N)cc2)cn2c3c(=O)[nH]c(=O)n(C)c3nc12 | > 20

Target: T1, Ephrin type-B receptor 4
Experiment: Inhibition of EphB4 by [gamma33-P]ATP based assay

Structure (SMILES) | IC50 [µM]
Cn1c(=O)[nH]c(=O)c2c1nc1n(CCCCO)c(-c3ccccc3)cn21 | 5.68
COc1ccccc1-n1c(-c2cccc(O)c2)cn2c3c(=O)[nH]c(=O)n(C)c3nc12 | 0.213

Target: T2, Ephrin type-B receptor 4 (Homo sapiens) (UniProt P54760)
T2 sequence (whole entry): T1 sequence (P54760 whole entry)
Experiment: Inhibition of EphB4 assessed as blockade of synthetic substrate phosphorylation at 10 uM by FRET assay
Design: scale not given: the % may be the effect or the level left
How it was run: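 Z'-LYTE FRET kinase assay with Tyr 1 peptide substrate. Final EphB4 25 ng/μL, ATP 125 μM (near Km), 30 °C for 2 h. Excitation 400 nm, emission at 445 and 520 nm, read as fluorescence progress curves. Inhibition of substrate phosphorylation was measured.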

Structure (SMILES) | Activity [%]
CCCCn1c(-c2cccc(OC)c2)cn2c3c(=O)[nH]c(=O)n(C)c3nc12 | 36
COc1ccccc1-n1c(-c2cccc3c2OCO3)cn2c3c(=O)[nH]c(=O)n(C)c3nc12 | 30
COc1ccccc1-n1c(-c2ccc(O)cc2)cn2c3c(=O)[nH]c(=O)n(C)c3nc12 | 59
CCCCn1c(-c2cccc(C)c2)cn2c3c(=O)[nH]c(=O)n(C)c3nc12 | 37
COc1ccccc1-n1c(-c2ccccc2O)cn2c3c(=O)[nH]c(=O)n(C)c3nc12 | 64
CCCCn1c(-c2ccc(C)cc2)cn2c3c(=O)[nH]c(=O)n(C)c3nc12 | 38
Cn1c(=O)[nH]c(=O)c2c1nc1n(CCCCO)c(-c3ccc4c(c3)OCO4)cn21 | 42
